Source: ChEMBL document CHEMBL3259728, “Design, synthesis and biological evaluation of some novel substituted quinazolines as antitumor agents” (2014)

Key:
Type in all cases: functional
MDA-MB-468 = assay: Growth inhibition of human MDA-MB-468 cells assessed as cell growth at 10 uM after 48 hrs by SRB assay; conditions: MDA-MB-468, 48 h, read-out: GI
In short: (§1)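 NCI-60 primary one-dose screen run at the US NCI, with human tumour lines from nine cancer types. Compound added once at 10^-5 M, followed by 48 h incubation. End point was sulforhodamine B protein staining read spectrophotometrically. Result given as percent growth of treated cells against untreated controls, reported as % growth inhibition.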

[1] = Growth inhibition of human BT549 cells at 10 uM after 48 hrs by SRB assay; conditions: BT-549, 48 h, read-out: GI
In short: (§2)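 NCI primary one-dose screen. A single concentration of 10^-5 M was added to the cell culture, followed by 48 h incubation and an SRB protein-dye endpoint read spectrophotometrically. Results are growth percentage relative to untreated control cells, reported as % growth inhibition.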

MCF7 = assay: Growth inhibition of human MCF7 cells at 10 uM after 48 hrs by SRB assay; conditions: MCF7, 48 h, read-out: GI; in short: as §1
DU-145 = assay: Growth inhibition of human DU145 cells at 10 uM after 48 hrs by SRB assay; conditions: DU-145, 48 h, read-out: GI; in short: as §1
PC-3 = assay: Growth inhibition of human PC3 cells at 10 uM after 48 hrs by SRB assay; conditions: PC-3, 48 h, read-out: GI; in short: as §1
CAKI-1 = assay: Growth inhibition of human CAKI-1 cells at 10 uM after 48 hrs by SRB assay; conditions: CAKI-1, 48 h, read-out: GI; in short: as §2
ACHN = assay: Growth inhibition of human ACHN cells at 10 uM after 48 hrs by SRB assay; conditions: read-out: GI; in short: as §2
A498 = assay: Growth inhibition of human A498 cells at 10 uM after 48 hrs by SRB assay; conditions: A498, 48 h, read-out: GI; in short: as §2
786-0 = assay: Growth inhibition of human 786-0 cells at 10 uM after 48 hrs by SRB assay; conditions: 786-0, 48 h, read-out: GI; in short: as §2
[2] = Growth inhibition of human NCI-ADR-RES cells at 10 uM after 48 hrs by SRB assay; conditions: read-out: GI; in short: as §1
[3] = Growth inhibition of human OVCAR5 cells at 10 uM after 48 hrs by SRB assay; conditions: OVCAR-5, 48 h, read-out: GI; in short: as §1
[4] = Growth inhibition of human OVCAR4 cells at 10 uM after 48 hrs by SRB assay; conditions: OVCAR-4, 48 h, read-out: GI; in short: as §1
[5] = Growth inhibition of human OVCAR3 cells at 10 uM after 48 hrs by SRB assay; conditions: OVCAR-3, 48 h, read-out: GI; in short: as §1
[6] = Growth inhibition of human UACC257 cells at 10 uM after 48 hrs by SRB assay; conditions: UACC-257, 48 h, read-out: GI; in short: as §1
SK-MEL-2 = assay: Growth inhibition of human SK-MEL-2 cells at 10 uM after 48 hrs by SRB assay; conditions: SK-MEL-2, 48 h, read-out: GI; in short: as §1
MDA-MB-435 = assay: Growth inhibition of human MDA-MB-435 cells at 10 uM after 48 hrs by SRB assay; conditions: MDA-MB-435, 48 h, read-out: GI; in short: as §1
M14 = assay: Growth inhibition of human M14 cells at 10 uM after 48 hrs by SRB assay; conditions: M14, 48 h, read-out: GI; in short: as §1
Malme-3M = assay: Growth inhibition of human MALME-3M cells at 10 uM after 48 hrs by SRB assay; conditions: read-out: GI; in short: as §1
[7] = Growth inhibition of human LOXIMVI cells at 10 uM after 48 hrs by SRB assay; conditions: LOX IMVI, read-out: GI; in short: as §1
U-251 = assay: Growth inhibition of human U251 cells at 10 uM after 48 hrs by SRB assay; conditions: U-251, 48 h, read-out: GI; in short: as §1
SNB-75 = assay: Growth inhibition of human SNB75 cells at 10 uM after 48 hrs by SRB assay; conditions: SNB-75, 48 h, read-out: GI; in short: as §1
SNB-19 = assay: Growth inhibition of human SNB19 cells at 10 uM after 48 hrs by SRB assay; conditions: SNB-19, 48 h, read-out: GI; in short: as §1
KM12 = assay: Growth inhibition of human KM12 cells at 10 uM after 48 hrs by SRB assay; conditions: KM12, 48 h, read-out: GI; in short: as §1
HT-29 = assay: Growth inhibition of human HT-29 cells at 10 uM after 48 hrs by SRB assay; conditions: HT-29, 48 h, read-out: GI; in short: as §1
HCT-116 = assay: Growth inhibition of human HCT116 cells at 10 uM after 48 hrs by SRB assay; conditions: HCT-116, 48 h, read-out: GI; in short: as §1
[8] = Growth inhibition of human HCC2998 cells at 10 uM after 48 hrs by SRB assay; conditions: HCC 2998, 48 h, read-out: GI; in short: as §1
COLO 205 = assay: Growth inhibition of human COLO205 cells at 10 uM after 48 hrs by SRB assay; conditions: COLO 205, 48 h, read-out: GI; in short: as §2
NCI-H522 = assay: Growth inhibition of human NCI-H522 cells at 10 uM after 48 hrs by SRB assay; conditions: NCI-H522, 48 h, read-out: GI; in short: as §1
NCI-H460 = assay: Growth inhibition of human NCI-H460 cells at 10 uM after 48 hrs by SRB assay; conditions: NCI-H460, 48 h, read-out: GI; in short: as §1
NCI-H23 = assay: Growth inhibition of human NCI-H23 cells at 10 uM after 48 hrs by SRB assay; conditions: NCI-H23, 48 h, read-out: GI; in short: as §1
NCI-H226 = assay: Growth inhibition of human NCI-H226 cells at 10 uM after 48 hrs by SRB assay; conditions: NCI-H226, 48 h, read-out: GI; in short: as §1
HOP-62 = assay: Growth inhibition of human HOP62 cells at 10 uM after 48 hrs by SRB assay; conditions: HOP-62, 48 h, read-out: GI; in short: as §1
A549 = assay: Growth inhibition of human A549 cells at 10 uM after 48 hrs by SRB assay; conditions: A549, 48 h, read-out: GI; in short: as §2
[9] = Growth inhibition of human OVCAR8 cells at 10 uM after 48 hrs by SRB assay; conditions: OVCAR-8, 48 h, read-out: GI; in short: as §1
SK-MEL-28 = assay: Growth inhibition of human SK-MEL-28 cells at 10 uM after 48 hrs by SRB assay; conditions: SK-MEL-28, 48 h, read-out: GI; in short: as §1
[10] = Growth inhibition of human UACC62 cells at 10 uM after 48 hrs by SRB assay; conditions: UACC-62, 48 h, read-out: GI; in short: as §1
RPMI-8226 = assay: Growth inhibition of human RPMI8226 cells at 10 uM after 48 hrs by SRB assay; conditions: RPMI-8226, 48 h, read-out: GI; in short: as §1
[11] = Growth inhibition of human MOLT4 cells at 10 uM after 48 hrs by SRB assay; conditions: MOLT-4, 48 h, read-out: GI; in short: as §1

Structure (SMILES)	inhibition of growth at 10 µM [1]	inhibition of growth at 10 µM (MCF7)	inhibition of growth at 10 µM (DU-145)	inhibition of growth at 10 µM (PC-3)	inhibition of growth at 10 µM (CAKI-1)	inhibition of growth at 10 µM (ACHN)	inhibition of growth at 10 µM (786-0)	inhibition of growth at 10 µM [2]	inhibition of growth at 10 µM [3]	inhibition of growth at 10 µM [4]	inhibition of growth at 10 µM [5]	inhibition of growth at 10 µM [6]	inhibition of growth at 10 µM (SK-MEL-2)	inhibition of growth at 10 µM (MDA-MB-435)	inhibition of growth at 10 µM (M14)	inhibition of growth at 10 µM (Malme-3M)	inhibition of growth at 10 µM [7]	inhibition of growth at 10 µM (U-251)	inhibition of growth at 10 µM (SNB-75)	inhibition of growth at 10 µM (SNB-19)	further results
Cc1ccc(C(=O)Nc2ccc(Cl)cc2C(=O)Nc2ccccc2)cc1	< 10%	11%	< 10%	15%	18%	17%	< 10%	< 10%	14%	11%	< 10%	< 10%	< 10%	11%	< 10%	12%	< 10%	14%	28%	13%	inhibition of growth at 10 µM (MDA-MB-468): 11%; inhibition of growth at 10 µM (A498): < 10%; inhibition of growth at 10 µM (KM12): < 10%; inhibition of growth at 10 µM (HT-29): < 10%; inhibition of growth at 10 µM (HCT-116): < 10%; inhibition of growth at 10 µM [8]: < 10%; inhibition of growth at 10 µM (COLO 205): < 10%; inhibition of growth at 10 µM (NCI-H522): 21%; inhibition of growth at 10 µM (NCI-H460): < 10%; inhibition of growth at 10 µM (NCI-H23): < 10%; inhibition of growth at 10 µM (NCI-H226): < 10%; inhibition of growth at 10 µM (HOP-62): 29%; inhibition of growth at 10 µM (A549): < 10%; inhibition of growth at 10 µM [9]: < 10%; inhibition of growth at 10 µM (SK-MEL-28): < 10%
Cc1ccc(-c2nc3ccc(Cl)cc3c(=O)n2NC(=O)CN)cc1	< 10%	12%	< 10%	< 10%	14%	14%	< 10%	< 10%	11%	< 10%	< 10%	< 10%	< 10%	< 10%	11%	< 10%	< 10%	< 10%	15%	< 10%	inhibition of growth at 10 µM (MDA-MB-468): < 10%; inhibition of growth at 10 µM [10]: < 10%; inhibition of growth at 10 µM (KM12): < 10%; inhibition of growth at 10 µM (HT-29): 12%; inhibition of growth at 10 µM (HCT-116): 11%; inhibition of growth at 10 µM [8]: < 10%; inhibition of growth at 10 µM (COLO 205): < 10%; inhibition of growth at 10 µM (NCI-H522): < 10%; inhibition of growth at 10 µM (NCI-H460): < 10%; inhibition of growth at 10 µM (NCI-H23): < 10%; inhibition of growth at 10 µM (NCI-H226): 11%; inhibition of growth at 10 µM (HOP-62): 15%; inhibition of growth at 10 µM (A549): < 10%; inhibition of growth at 10 µM (RPMI-8226): < 10%; inhibition of growth at 10 µM [11]: < 10%; inhibition of growth at 10 µM [9]: < 10%; inhibition of growth at 10 µM (SK-MEL-28): < 10%
Cc1ccc(C(=O)Nc2ccc(Cl)cc2C(=O)Nc2ccccn2)cc1	< 10%	19%	11%	23%	20%	< 10%	< 10%	< 10%	< 10%	22%	12%	< 10%	< 10%	19%	< 10%	< 10%	< 10%	< 10%	24%	< 10%	inhibition of growth at 10 µM (MDA-MB-468): 11%; inhibition of growth at 10 µM (A498): 39%; inhibition of growth at 10 µM [10]: 16%; inhibition of growth at 10 µM (KM12): 11%; inhibition of growth at 10 µM (HT-29): 14%; inhibition of growth at 10 µM (HCT-116): < 10%; inhibition of growth at 10 µM [8]: < 10%; inhibition of growth at 10 µM (COLO 205): < 10%; inhibition of growth at 10 µM (NCI-H522): 22%; inhibition of growth at 10 µM (NCI-H460): < 10%; inhibition of growth at 10 µM (NCI-H23): < 10%; inhibition of growth at 10 µM (NCI-H226): < 10%; inhibition of growth at 10 µM (HOP-62): < 10%; inhibition of growth at 10 µM (A549): 13%; inhibition of growth at 10 µM (RPMI-8226): 15%; inhibition of growth at 10 µM [9]: < 10%; inhibition of growth at 10 µM (SK-MEL-28): < 10%
Cc1ccc(-c2nc3ccc(Cl)cc3c(=O)n2/N=C/c2ccccc2)cc1	< 10%	20%	27%	30%	40%	74%	30%	30%	18%	86%	42%	< 10%	< 10%	34%	29%	35%	11%	88%	74%	25%	inhibition of growth at 10 µM (A498): 16%; inhibition of growth at 10 µM [10]: 23%; inhibition of growth at 10 µM (KM12): 18%; inhibition of growth at 10 µM (HT-29): 17%; inhibition of growth at 10 µM (HCT-116): 47%; inhibition of growth at 10 µM [8]: < 10%; inhibition of growth at 10 µM (COLO 205): 34%; inhibition of growth at 10 µM (NCI-H522): 52%; inhibition of growth at 10 µM (NCI-H460): 23%; inhibition of growth at 10 µM (NCI-H23): 11%; inhibition of growth at 10 µM (NCI-H226): 14%; inhibition of growth at 10 µM (HOP-62): 98%; inhibition of growth at 10 µM (A549): 87%; inhibition of growth at 10 µM (RPMI-8226): 20%; inhibition of growth at 10 µM [11]: 18%; inhibition of growth at 10 µM [9]: 73%; inhibition of growth at 10 µM (SK-MEL-28): < 10%
